In the library only some 2.3% were active in any assay of this set; here they are far more common.
TRPC4 agonist = TRPC4 (mouse) channel activation | HEK293 TRPC4beta/mu-opioid, Fluo4 calcium fluorescence; hits give high values | B-score at 10 µM | actives 0.49% (n = 310,000) | AID 2237;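 active = B-score above 5 SD of library B-scores, and initial fluorescence ratio not above library mean plus 5 SD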;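 note: positive B-score marks a calcium rise read as TRPC4 activation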
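Incubation: 45 min room-temperature Fluo4 loading, 110 s read / System: HEK293 cells stably co-expressing mouse TRPC4beta and mu-opioid receptor / Signal: Fluo4 fluorescence, kinetic / Control set: buffer (low) and maximal DAMGO (high) / Measure: integrated baseline-normalised fluorescence ratio, converted to per-well B score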
TRPC4 block = TRPC4 (mouse) channel inhibition | Q9QUQ5 | HEK293 TRPC4beta/mu-opioid, DAMGO-evoked Fluo4 calcium flux; hits give low values | B-score at 10 µM | actives 0.39% (n = 300,000) | AID 2247;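 active = B-score over 3 SD under the library average, no early fluorescence shift, positive overall ratio signal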
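Assay system: HEK293 cells with stable TRPC4beta plus mu-opioid receptor expression. Dosing: single dose. Measured by: Fluo4 Ca2+ flux fluorescence. Also added: DAMGO in two steps, submaximal then maximal. Read-out: B score from integrated Fluo4 fluorescence ratio.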
TRPC4 PAM = TRPC4 (mouse) allosteric potentiation; B-score at 10 µM; actives 0.42% (n = 310,000); Q9QUQ5; AID 2227; HEK293 TRPC4beta/mu-opioid, DAMGO EC20, Fluo-4 Ca2+ flux; hits give high values;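 active = B-score of calcium response area above 5 SD of library B-scores, with initial fluorescence ratio within 5 SD of library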
TRPC6 act = activators of mouse TRPC6 channel | HEK293-TRPC6 membrane potential dye fluorescence; hits give high values | Q61143 | actives 0.13% (n = 310,000) | B-score at 10 µM | AID 2550;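 active = B-score of the integrated fluorescence ratio above library mean plus 3 SD, and starting fluorescence ratio within library mean plus 5 SD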;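 note: higher score means more depolarization so channel activation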
TRPC6 inhibitor = mouse TRPC6 channel inhibition. actives 1.1% (n = 310,000). B-score at 10 µM. HEK293-TRPC6, membrane potential dye, ACh-evoked depolarization; hits give low values. Q61143. AID 2553;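 active = B-score under library mean minus 3 SD, initial fluorescence not abnormally high, positive integrated signal ratio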;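 note: B-score derived from integrated fluorescence ratio over the kinetic read; more negative B-score means stronger inhibition of depolarization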
A number is an active result; n = inactive.

SMILES	TRPC4 agonist	TRPC4 block	TRPC4 PAM	TRPC6 act	TRPC6 inhibitor
CN(C)CCOc1cc(Cl)cc(Cl)c1	n	n	26	n	n
COc1ccc(Sc2nc(-c3ccccc3)ncc2C(=O)O)cc1	n	-7	n	n	n
Cc1cc(N2CCOCC2)nc(N2CCOCC2)n1	n	n	n	n	n
COc1cccc(OCCOCCNCCO)c1	89	n	n	n	n
CCOC(=O)C1(CCOc2ccccc2)CCN(Cc2ccc(OC)c(O)c2)CC1	84	n	n	n	n
O=C(c1ccco1)N1CCN(C/C=C/c2ccccc2)CC1	n	-5	n	n	n
CSc1c(C#N)sc(=S)n1-c1ccc(C)cc1	n	-7	n	n	n
CN(C)c1ccc(C(=O)OCC(=O)NC2CCCCC2)cc1	n	n	n	n	n
COc1ccc(CC(=O)NCCS(=O)(=O)N2CCN(c3ccccc3)CC2)cc1OC	n	n	n	n	n
CN(C)CCN(C(=O)c1cccc(Cl)c1)c1nc2c(Cl)cccc2s1	n	n	11	n	n
CC1CCN(C(C)C(=O)Nc2ccccc2-c2ccccc2)CC1 (stereo unspecified)	n	-7	n	n	n
O=C(NCC(=O)N1CCN(c2ccccc2F)CC1)c1ccc(Br)o1	n	n	n	n	n
COc1ccccc1N1CCN(C(=O)c2cc(-c3ccc(C)cc3)on2)CC1	n	n	n	n	n
COc1ccc(CCC(C)NCC2CCCCC2)cc1 (stereo unspecified)	n	-7	n	n	n
O=C(Nc1ccc2c(c1)OCO2)c1cnn2cccnc12	n	n	50	n	n
CCCOc1ccc(CCCN=C(N)N)cc1Cl	53	n	n	n	n
S=C(NCCN1CCOCC1)N1CCN(c2cccc(Cl)c2)CC1	n	n	n	n	n
Cc1c(N)c(C(C)(C)C)cc(C(C)(C)C)c1[N+](=O)[O-]	n	-6	n	n	n
COc1cccc(/C=C(\C)C(=O)c2c(C)cc(C)[nH]c2=O)c1OC	n	n	n	n	n
O=C(O)c1cccc(S(=O)(=O)N2CCCC2)c1	n	n	n	n	n
CCCN1CCN(C(=O)Cn2c(=O)oc3cc(S(=O)(=O)NCc4ccccc4)ccc32)CC1	104	n	n	n	n
COCCN1CCN(c2c3c(nc4cc(-c5cccc(F)c5)nn24)CCC3)CC1	60	n	11	n	n
COc1ccccc1/C=C/CN1CCCC(CCC(=O)NCc2ccc(F)c(F)c2)C1 (stereo unspecified)	118	n	n	n	n
O=C1CC(C(=O)Nc2ccccc2)S/C(=N\NC(=O)c2ccccc2Cl)N1 (stereo unspecified)	n	n	n	n	n
O=C(O)c1ccccc1-c1ncc(-c2ccccc2)o1	n	n	n	n	n
SMILES	TRPC4 agonist	TRPC4 block	TRPC4 PAM	TRPC6 act	TRPC6 inhibitor
COc1cccc(C(=O)N(C)CC2CCN(CCc3cccc(C(F)(F)F)c3)CC2)c1	109	n	n	n	n
O=C(Nc1ccc(F)cc1F)c1cc(-c2ccco2)on1	n	n	n	n	n
COc1ccc(N(C)S(=O)(=O)c2cccc(C(=O)NCC(c3cccs3)N(C)C)c2)cc1 (stereo unspecified)	n	-6	n	n	n
O=S(=O)(c1ccc(Br)cc1Cl)N1CCN(CCO)CC1	83	n	n	n	n
FC(F)Sc1ccc(-n2cc(-c3ccccc3)[n+]3c2CCC3)cc1	n	n	n	n	n
CCOc1ccccc1NC(=O)COC(=O)C(CC)c1ccccc1 (stereo unspecified)	n	n	n	n	n
Cc1cccnc1CN1CCN(Cc2nc(C(c3ccccc3)c3ccccc3)no2)CC1	n	n	n	n	n
Cn1c(=O)c(=O)n(C)c2cc(N3CCOCC3)c(NS(=O)(=O)c3ccc(Br)cc3)cc21	n	n	n	n	n
CCNS(=O)(=O)c1ccc2nc(NC(=O)/C=C/c3cc(OC)c(OC)c(OC)c3)sc2c1	n	n	n	n	n
c1ccc(-c2csc3ncnc(NCCN4CCOCC4)c23)cc1	n	n	n	n	n
Cc1[nH]c2ccccc2c1CN1CCC(Cc2ccccc2)CC1	67	n	n	n	n
CCOc1ccc(CCNC(=O)c2ccc(OCc3c(C)noc3C)cc2)cc1OCC	n	n	n	n	n
Cc1ccc(Nc2c(-c3ccc(N(C)C)cc3)nc3ncccn23)cc1	n	n	n	n	n
COCC(C)n1c(C)cc(C(=O)COC(=O)CN=C2NS(=O)(=O)c3ccccc32)c1C (stereo unspecified)	n	n	n	n	n
O=C(O)CC(c1cccc2ccccc12)N1Cc2ccccc2C1=O (stereo unspecified)	n	n	34	n	n
CCOC(=O)C1CCN(S(=O)(=O)c2ccc(C(C)(C)C)cc2)CC1	n	n	n	n	n
Cc1cccc(N=C2NC(=O)c3cc([N+](=O)[O-])ccc32)c1	n	n	n	n	n
COc1ccc(C(=O)Nc2cc(OC)nc(OC)n2)cc1	n	n	n	n	n
CC(C)(CO)NCC(O)COc1ccc2c(c1)CCC2 (stereo unspecified)	n	n	n	n	n
Cc1ccc(Nc2nc3ccccc3[nH]2)nc1	108	n	n	n	n
CC1(c2ccccc2)O[C@@H]2C[C@H]3[C@@H]4CCC5=CC(=O)C=C[C@]5(C)[C@@]4(F)[C@@H](O)C[C@]3(C)[C@]2(C(=O)CO)O1 (stereo partly specified)	n	n	12	n	n
CN(C)S(=O)(=O)N(CC(=O)Nc1ccc(S(=O)(=O)N2CCCC2)cc1)c1ccccc1	n	n	n	n	n
CC(=O)Nc1ccc(S(=O)(=O)Nc2nc3ccc(C)cc3s2)cc1	n	-5	n	n	n
CCOC(=O)C1(Cc2cccc(F)c2)CCN(Cc2cnn(CC)c2C)CC1	143	n	n	n	n
Cc1ccc(/C=C/C(=O)OCC(=O)NC(C)C)o1	n	n	n	n	n
CCC(C)n1c(SCC(=O)Nc2cc(C)on2)nc2ccccc2c1=O (stereo unspecified)	44	n	n	n	n
CCOC(=O)c1cc2c(=O)n3ccccc3nc2n(CCOC)c1=NC(=O)c1ccncc1	n	n	n	n	n
